Source: ChEMBL document CHEMBL4396885, “Thioether-based 2-aminobenzamide derivatives: Novel HDAC inhibitors with potent in vitro and in vivo antitumor activity” (Eur J Med Chem, 2019)

Tests used:
A549 [1] = assay: Induction of apoptosis in human A549 cells assessed as early apoptotic cells at 1 uM after 48 hrs by Annexin V-FITC/propidium iodide staining based flow cytometry (reference value: 1.19%); format: functional
Procedure, shortened: (§1)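 A549 seeded 4×10⁶ cells/well, dosed after 12 h with compound at various concentrations, harvested after 48 h. Resuspended in annexin-binding buffer, stained with Annexin V-FITC and propidium iodide for 15 min in the dark, analysed by flow cytometry; means of three separate experiments.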

A549 [2] = assay: Cell cycle arrest in human A549 cells assessed as accumulation of cells at S phase at 2 uM after 48 hrs by propidium iodide staining-based flow cytometry (reference value: 12.83%); format: functional
HeLa [3] = assay: Antiproliferative activity against human HeLa cells assessed as growth inhibition at 8 uM after 72 hrs by CCK-8 assay relative to control; format: functional; conditions: read-out: GI
A549 [4] = assay: Cell cycle arrest in human A549 cells assessed as accumulation of cells at G0/G1 phase at 1 uM after 48 hrs by propidium iodide staining-based flow cytometry (reference value: 73.35%); format: functional
A549 [5] = assay: Cell cycle arrest in human A549 cells assessed as accumulation of cells at G0/G1 phase at 2 uM after 48 hrs by propidium iodide staining-based flow cytometry (reference value: 73.35%); format: functional
A-375 [6] = assay: Antiproliferative activity against human A375 cells assessed as growth inhibition at 2 uM after 72 hrs by CCK-8 assay relative to control; format: functional; conditions: A-375, 72 h, read-out: GI
A549 [7] = assay: Cell cycle arrest in human A549 cells assessed as accumulation of cells at S phase at 1 uM after 48 hrs by propidium iodide staining-based flow cytometry (reference value: 12.83%); format: functional
A549 [8] = assay: Cell cycle arrest in human A549 cells assessed as accumulation of cells at G0/G1 phase at 0.5 uM after 48 hrs by propidium iodide staining-based flow cytometry (reference value: 73.35%); format: functional
A-375 [9] = assay: Antiproliferative activity against human A375 cells assessed as decrease in cell viability after 72 hrs by CCK-8 assay; format: functional, cell-based; conditions: A-375, 72 h
Procedure, shortened: (§2)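 Cells grown to 70–85% confluence (A375, A549, HCT116 in RPMI1640; HeLa, SMMC7721 in DMEM; 10% FBS, 37 °C, 5% CO2), seeded 4000/well, dosed after 12 h across a concentration range, incubated 72 h, then CCK-8 for 1 h; absorbance at 450 nm. IC50 as mean ± SD of three separate experiments.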

A549 [10] = assay: Induction of apoptosis in human A549 cells assessed as necrotic cells at 2 uM after 48 hrs by Annexin V-FITC/propidium iodide staining based flow cytometry (reference value: 0.135%); format: functional; procedure, shortened: as §1
A549 [11] = assay: Induction of apoptosis in human A549 cells assessed as early apoptotic cells at 0.5 uM after 48 hrs by Annexin V-FITC/propidium iodide staining based flow cytometry (reference value: 1.19%); format: functional; procedure, shortened: as §1
SMMC-7721 [12] = assay: Antiproliferative activity against human SMMC7721 cells assessed as growth inhibition at 8 uM after 72 hrs by CCK-8 assay relative to control; format: functional; conditions: SMMC-7721, 72 h, read-out: GI
HCT-116 [13] = assay: Antiproliferative activity against human HCT116 cells assessed as decrease in cell viability after 72 hrs by CCK-8 assay; format: functional, cell-based; conditions: HCT-116, 72 h; procedure, shortened: as §2
HeLa [14] = assay: Antiproliferative activity against human HeLa cells assessed as decrease in cell viability after 72 hrs by CCK-8 assay; format: functional, cell-based; procedure, shortened: as §2
A549 [15] = assay: Antiproliferative activity against human A549 cells assessed as growth inhibition at 2 uM after 72 hrs by CCK-8 assay relative to control; format: functional; conditions: A549, 72 h, read-out: GI
A549 [16] = assay: Antitumor activity against human A549 cells xenografted in Balb/c nude mouse assessed as tumor growth inhibition at 25 mg/kg, ip administered twice per day for 21 days relative to control; format: functional; conditions: 504 h, read-out: TGI
Procedure, shortened: (§3)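 Female BALB/c nude mice, 5–6 weeks, implanted s.c. in right axilla with 3×10⁶ A549 cells; randomized at ~95 mm³ tumor volume, 4 per group. Dosed ip 25 mg/kg twice daily for 21 days; vehicle controls got DMA & 5% Solutol HS-15 (5:95). Tumor size (V=length×width²/2) and body weight measured every 3 days; TGI from volume change relative to control.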

A549 [17] = assay: Cell cycle arrest in human A549 cells assessed as accumulation of cells at G2/M phase at 0.5 uM after 48 hrs by propidium iodide staining-based flow cytometry (reference value: 13.62%); format: functional
A-375 [18] = assay: Antiproliferative activity against human A375 cells assessed as growth inhibition at 8 uM after 72 hrs by CCK-8 assay relative to control; format: functional; conditions: A-375, 72 h, read-out: GI
A549 [19] = assay: Cell cycle arrest in human A549 cells assessed as accumulation of cells at G2/M phase at 1 uM after 48 hrs by propidium iodide staining-based flow cytometry (reference value: 13.62%); format: functional
A549 [20] = assay: Induction of apoptosis in human A549 cells assessed as necrotic cells at 0.5 uM after 48 hrs by Annexin V-FITC/propidium iodide staining based flow cytometry (reference value: 0.135%); format: functional; procedure, shortened: as §1
A549 [21] = assay: Induction of apoptosis in human A549 cells assessed as late apoptotic cells at 1 uM after 48 hrs by Annexin V-FITC/propidium iodide staining based flow cytometry (reference value: 0.637%); format: functional; procedure, shortened: as §1
SMMC-7721 [22] = assay: Antiproliferative activity against human SMMC7721 cells assessed as decrease in cell viability after 72 hrs by CCK-8 assay; format: functional, cell-based; conditions: SMMC-7721, 72 h; procedure, shortened: as §2
HeLa [23] = assay: Antiproliferative activity against human HeLa cells assessed as growth inhibition at 2 uM after 72 hrs by CCK-8 assay relative to control; format: functional; conditions: read-out: GI
HCT-116 [24] = assay: Antiproliferative activity against human HCT116 cells assessed as growth inhibition at 8 uM after 72 hrs by CCK-8 assay relative to control; format: functional; conditions: HCT-116, 72 h, read-out: GI
A549 [25] = assay: Cell cycle arrest in human A549 cells assessed as accumulation of cells at G2/M phase at 2 uM after 48 hrs by propidium iodide staining-based flow cytometry (reference value: 13.62%); format: functional
A549 [26] = assay: Induction of apoptosis in human A549 cells assessed as early apoptotic cells at 2 uM after 48 hrs by Annexin V-FITC/propidium iodide staining based flow cytometry (reference value: 1.19%); format: functional; procedure, shortened: as §1
A549 [27] = assay: Induction of apoptosis in human A549 cells assessed as necrotic cells at 1 uM after 48 hrs by Annexin V-FITC/propidium iodide staining based flow cytometry (reference value: 0.135%); format: functional; procedure, shortened: as §1
A549 [28] = assay: Induction of apoptosis in human A549 cells assessed as late apoptotic cells at 2 uM after 48 hrs by Annexin V-FITC/propidium iodide staining based flow cytometry (reference value: 0.637%); format: functional; procedure, shortened: as §1
A549 [29] = assay: Cell cycle arrest in human A549 cells assessed as accumulation of cells at S phase at 0.5 uM after 48 hrs by propidium iodide staining-based flow cytometry (reference value: 12.83%); format: functional
HCT-116 [30] = assay: Antiproliferative activity against human HCT116 cells assessed as growth inhibition at 2 uM after 72 hrs by CCK-8 assay relative to control; format: functional; conditions: HCT-116, 72 h, read-out: GI
A549 [31] = assay: Induction of apoptosis in human A549 cells assessed as viable cells at 2 uM after 48 hrs by Annexin V-FITC/propidium iodide staining based flow cytometry (reference value: 98%); format: functional; conditions: A549, 48 h, read-out: Activity; procedure, shortened: as §1
A549 [32] = assay: Antiproliferative activity against human A549 cells assessed as decrease in cell viability after 72 hrs by CCK-8 assay; format: functional, cell-based; conditions: A549, 72 h; procedure, shortened: as §2
SMMC-7721 [33] = assay: Antiproliferative activity against human SMMC7721 cells assessed as growth inhibition at 2 uM after 72 hrs by CCK-8 assay relative to control; format: functional; conditions: SMMC-7721, 72 h, read-out: GI
A549 [34] = assay: Induction of apoptosis in human A549 cells assessed as late apoptotic cells at 0.5 uM after 48 hrs by Annexin V-FITC/propidium iodide staining based flow cytometry (reference value: 0.637%); format: functional; procedure, shortened: as §1
A549 [35] = assay: Induction of apoptosis in human A549 cells assessed as viable cells at 0.5 uM after 48 hrs by Annexin V-FITC/propidium iodide staining based flow cytometry (reference value: 98%); format: functional; conditions: A549, 48 h, read-out: Activity; procedure, shortened: as §1
[36] = Toxicity against nude Balb/c mouse xenografted with human A549 cells assessed as no change in body weight at 25 mg/kg, ip administered twice per day for 21 days and measured every 3 days during compound dosing; format: organism-based; conditions: in vivo; procedure, shortened: as §3
A549 [37] = assay: Antiproliferative activity against human A549 cells assessed as growth inhibition at 8 uM after 72 hrs by CCK-8 assay relative to control; format: functional; conditions: A549, 72 h, read-out: GI
A549 [38] = assay: Induction of apoptosis in human A549 cells assessed as viable cells at 1 uM after 48 hrs by Annexin V-FITC/propidium iodide staining based flow cytometry (reference value: 98%); format: functional; conditions: A549, 48 h, read-out: Activity; procedure, shortened: as §1

Q: What does the source list for CC(=O)Nc1ccc(C(=O)Nc2ccccc2N)cc1 [TACEDINALINE]?
A: Activity (A549 [1]): 3.92%; Activity (A549 [2]): 7.37%; inhibition of growth at 8 µM (HeLa [3]): 29.1%; Activity (A549 [4]): 75.86%; Activity (A549 [5]): 77.38%; inhibition of growth at 2 µM (A-375 [6]): 12.8%; Activity (A549 [7]): 6.73%; Activity (A549 [8]): 76.99%; IC50 (A-375 [9]): 9.64 µM; Activity (A549 [10]): 3.15%; Activity (A549 [11]): 1.17%; inhibition of growth at 8 µM (SMMC-7721 [12]): 29.1%; IC50 (HCT-116 [13]): 6.39 µM; IC50 (HeLa [14]): 13.4 µM; inhibition of growth at 2 µM (A549 [15]): 23.5%; inhibition in vivo at 25 mg/kg (A549 [16]): 46.8%; Activity (A549 [17]): 15.37%; inhibition of growth at 8 µM (A-375 [18]): 46.4%; Activity (A549 [19]): 17.41%; Activity (A549 [20]): 4.6%; Activity (A549 [21]): 5.87%; IC50 (SMMC-7721 [22]): 14.1 µM; inhibition of growth at 2 µM (HeLa [23]): 23.5%; inhibition of growth at 8 µM (HCT-116 [24]): 44%; Activity (A549 [25]): 15.25%; Activity (A549 [26]): 3.68%; Activity (A549 [27]): 0.521%; Activity (A549 [28]): 9.92%; Activity (A549 [29]): 7.64%; inhibition of growth at 2 µM (HCT-116 [30]): 13%; viability at 2 µM (A549 [31]): 83.3%; IC50 (A549 [32]): 16.4 µM; inhibition of growth at 2 µM (SMMC-7721 [33]): 23.5%; Activity (A549 [34]): 1.86%; viability at 0.5 µM (A549 [35]): 92.4%; Activity [36]: Non-Toxic; inhibition of growth at 8 µM (A549 [37]): 29.1%; viability at 1 µM (A549 [38]): 89.7%
